Experimental data taken from ChEMBL document CHEMBL2434847, “Design, synthesis, and structure-activity relationships of novel 6,7-disubstituted-4-phenoxyquinoline derivatives as potential antitumor agents” (Eur J Med Chem, 2013).

Legend:
U-87 MG = assay: Ratio of foretinib IC50 to compound IC50 for human U87MG cells; type: functional, U-87MG ATCC
HT-29 [1] = assay: Ratio of foretinib IC50 to compound IC50 for human HT-29 cells; type: functional
[2] = molecular target: Platelet-derived growth factor receptor beta (Homo sapiens, UniProt P09619); assay: Inhibition of PDGFRbeta (unknown origin) using poly (Glu, Tyr) (4:1) as substrate after 30 mins by spectrophotometric analysis
Sequence of Platelet-derived growth factor receptor beta (P09619 whole entry): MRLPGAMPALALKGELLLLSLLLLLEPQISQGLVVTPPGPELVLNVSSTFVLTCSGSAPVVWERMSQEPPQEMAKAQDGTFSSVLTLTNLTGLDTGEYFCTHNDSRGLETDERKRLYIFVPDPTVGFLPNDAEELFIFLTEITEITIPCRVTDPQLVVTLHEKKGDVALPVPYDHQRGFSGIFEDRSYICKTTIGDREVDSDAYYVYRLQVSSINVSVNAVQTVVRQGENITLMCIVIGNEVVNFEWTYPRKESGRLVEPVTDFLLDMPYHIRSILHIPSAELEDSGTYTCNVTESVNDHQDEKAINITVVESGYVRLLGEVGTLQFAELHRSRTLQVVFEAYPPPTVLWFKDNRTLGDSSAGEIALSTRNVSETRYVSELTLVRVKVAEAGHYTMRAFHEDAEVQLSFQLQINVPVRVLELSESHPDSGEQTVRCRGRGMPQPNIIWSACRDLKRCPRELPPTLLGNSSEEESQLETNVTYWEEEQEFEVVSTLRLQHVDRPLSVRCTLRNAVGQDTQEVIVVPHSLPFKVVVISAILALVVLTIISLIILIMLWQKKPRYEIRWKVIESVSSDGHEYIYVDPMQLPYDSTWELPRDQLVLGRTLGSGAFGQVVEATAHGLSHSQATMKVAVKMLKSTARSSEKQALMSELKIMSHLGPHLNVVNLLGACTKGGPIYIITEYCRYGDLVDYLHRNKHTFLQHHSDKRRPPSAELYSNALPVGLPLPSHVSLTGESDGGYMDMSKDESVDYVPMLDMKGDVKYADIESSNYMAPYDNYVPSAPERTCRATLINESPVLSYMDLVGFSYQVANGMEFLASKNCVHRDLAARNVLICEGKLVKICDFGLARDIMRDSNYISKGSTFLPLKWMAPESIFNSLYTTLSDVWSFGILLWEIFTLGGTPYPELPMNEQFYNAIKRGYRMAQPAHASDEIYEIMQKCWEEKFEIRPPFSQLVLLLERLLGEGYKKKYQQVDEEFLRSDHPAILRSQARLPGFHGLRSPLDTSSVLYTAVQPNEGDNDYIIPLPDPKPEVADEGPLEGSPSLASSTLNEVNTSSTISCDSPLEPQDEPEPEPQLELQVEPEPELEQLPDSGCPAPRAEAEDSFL

[3] = Ratio of foretinib IC50 to compound IC50 for human H460 cells; type: functional
[4] = molecular target: Vascular endothelial growth factor receptor 2 (Homo sapiens, UniProt P35968); assay: Inhibition of VEGFR2 (unknown origin) using poly (Glu, Tyr) (4:1) as substrate after 30 mins by spectrophotometric analysis
Sequence of Vascular endothelial growth factor receptor 2 (P35968 whole entry): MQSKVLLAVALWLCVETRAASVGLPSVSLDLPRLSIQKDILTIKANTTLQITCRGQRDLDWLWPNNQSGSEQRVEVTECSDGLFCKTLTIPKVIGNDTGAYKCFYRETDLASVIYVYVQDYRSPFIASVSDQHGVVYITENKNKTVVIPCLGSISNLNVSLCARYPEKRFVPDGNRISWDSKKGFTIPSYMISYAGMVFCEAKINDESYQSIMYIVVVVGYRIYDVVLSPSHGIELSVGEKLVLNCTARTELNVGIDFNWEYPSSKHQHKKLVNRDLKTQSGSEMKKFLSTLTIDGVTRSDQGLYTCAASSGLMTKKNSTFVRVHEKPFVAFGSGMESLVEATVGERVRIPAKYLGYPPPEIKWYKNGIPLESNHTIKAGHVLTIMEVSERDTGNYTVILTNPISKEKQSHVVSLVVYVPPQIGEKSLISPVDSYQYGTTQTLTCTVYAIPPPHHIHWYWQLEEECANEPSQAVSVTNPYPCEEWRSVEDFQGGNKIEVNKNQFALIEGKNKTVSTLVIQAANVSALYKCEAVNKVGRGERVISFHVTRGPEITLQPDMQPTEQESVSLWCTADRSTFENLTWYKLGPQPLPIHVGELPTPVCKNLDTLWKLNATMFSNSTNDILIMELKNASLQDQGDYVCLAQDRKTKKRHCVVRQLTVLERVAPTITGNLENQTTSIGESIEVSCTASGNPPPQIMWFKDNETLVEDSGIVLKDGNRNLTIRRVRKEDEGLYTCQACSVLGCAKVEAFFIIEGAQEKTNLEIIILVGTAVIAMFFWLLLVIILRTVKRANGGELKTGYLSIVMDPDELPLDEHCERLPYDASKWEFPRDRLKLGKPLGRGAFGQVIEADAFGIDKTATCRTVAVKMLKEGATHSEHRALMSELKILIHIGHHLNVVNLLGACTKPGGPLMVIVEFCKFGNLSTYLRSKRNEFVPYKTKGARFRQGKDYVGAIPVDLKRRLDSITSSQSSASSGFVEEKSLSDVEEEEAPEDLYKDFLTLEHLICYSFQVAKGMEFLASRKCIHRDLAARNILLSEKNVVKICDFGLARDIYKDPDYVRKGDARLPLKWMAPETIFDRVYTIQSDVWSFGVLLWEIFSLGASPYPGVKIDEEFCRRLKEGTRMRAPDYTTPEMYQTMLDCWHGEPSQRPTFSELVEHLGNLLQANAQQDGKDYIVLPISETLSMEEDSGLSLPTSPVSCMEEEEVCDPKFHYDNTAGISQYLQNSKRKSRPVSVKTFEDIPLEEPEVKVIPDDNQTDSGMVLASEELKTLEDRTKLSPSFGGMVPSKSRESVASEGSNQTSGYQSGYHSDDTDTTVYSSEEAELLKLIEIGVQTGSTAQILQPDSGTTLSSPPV

[5] = molecular target: Epidermal growth factor receptor (Homo sapiens, UniProt P00533); assay: Inhibition of EGFR (unknown origin) using poly (Glu, Tyr) (4:1) as substrate after 30 mins by spectrophotometric analysis
A549 = assay: Cytotoxicity against human A549 cells after 72 hrs by MTT assay; type: functional, cell-based; settings: A549, 72 h
How it was run: (§1)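 Cells grown in MEM with 10% FBS; about 4 × 10³ cells per well, preincubated 24 h at 37 °C in 5% CO₂, then exposed to compound for 72 h. Each line tested three times; IC50 is mean of three determinations.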

HT-29 [6] = assay: Cytotoxicity against human HT-29 cells after 72 hrs by MTT assay; settings: HT-29, 72 h
[7] = molecular target: Mast/stem cell growth factor receptor Kit (Homo sapiens, UniProt P10721); assay: Inhibition of c-KIT (unknown origin) using poly (Glu, Tyr) (4:1) as substrate after 30 mins by spectrophotometric analysis
Sequence of Mast/stem cell growth factor receptor Kit (P10721 whole entry): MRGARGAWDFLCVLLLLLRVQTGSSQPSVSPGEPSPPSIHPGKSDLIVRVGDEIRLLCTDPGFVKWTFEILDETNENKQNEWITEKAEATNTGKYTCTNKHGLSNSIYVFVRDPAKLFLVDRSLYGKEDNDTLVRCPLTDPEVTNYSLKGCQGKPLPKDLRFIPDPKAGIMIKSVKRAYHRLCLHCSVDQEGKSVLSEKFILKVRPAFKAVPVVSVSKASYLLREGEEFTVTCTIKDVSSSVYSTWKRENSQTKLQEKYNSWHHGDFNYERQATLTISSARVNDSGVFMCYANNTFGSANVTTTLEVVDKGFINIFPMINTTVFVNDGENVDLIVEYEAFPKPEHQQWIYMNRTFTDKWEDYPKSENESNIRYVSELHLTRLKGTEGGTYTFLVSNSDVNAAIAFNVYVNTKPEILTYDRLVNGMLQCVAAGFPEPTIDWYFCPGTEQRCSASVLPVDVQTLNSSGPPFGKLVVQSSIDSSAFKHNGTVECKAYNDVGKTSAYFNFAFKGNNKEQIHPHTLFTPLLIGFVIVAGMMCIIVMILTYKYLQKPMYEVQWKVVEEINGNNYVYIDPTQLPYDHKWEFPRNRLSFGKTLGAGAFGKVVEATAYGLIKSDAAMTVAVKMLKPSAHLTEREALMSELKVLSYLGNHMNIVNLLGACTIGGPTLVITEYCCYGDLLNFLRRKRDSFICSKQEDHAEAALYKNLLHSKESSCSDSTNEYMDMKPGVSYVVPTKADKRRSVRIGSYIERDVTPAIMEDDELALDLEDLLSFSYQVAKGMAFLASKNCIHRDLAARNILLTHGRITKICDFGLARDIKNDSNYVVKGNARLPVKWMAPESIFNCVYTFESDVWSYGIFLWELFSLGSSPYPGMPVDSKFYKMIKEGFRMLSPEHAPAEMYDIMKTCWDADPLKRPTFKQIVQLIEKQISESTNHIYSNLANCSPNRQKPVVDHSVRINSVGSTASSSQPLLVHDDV

[8] = molecular target: Hepatocyte growth factor receptor (Homo sapiens, UniProt P08581); assay: Inhibition of c-MET (unknown origin) using poly (Glu, Tyr) (4:1) as substrate after 30 mins by spectrophotometric analysis
Sequence of Hepatocyte growth factor receptor (P08581 whole entry): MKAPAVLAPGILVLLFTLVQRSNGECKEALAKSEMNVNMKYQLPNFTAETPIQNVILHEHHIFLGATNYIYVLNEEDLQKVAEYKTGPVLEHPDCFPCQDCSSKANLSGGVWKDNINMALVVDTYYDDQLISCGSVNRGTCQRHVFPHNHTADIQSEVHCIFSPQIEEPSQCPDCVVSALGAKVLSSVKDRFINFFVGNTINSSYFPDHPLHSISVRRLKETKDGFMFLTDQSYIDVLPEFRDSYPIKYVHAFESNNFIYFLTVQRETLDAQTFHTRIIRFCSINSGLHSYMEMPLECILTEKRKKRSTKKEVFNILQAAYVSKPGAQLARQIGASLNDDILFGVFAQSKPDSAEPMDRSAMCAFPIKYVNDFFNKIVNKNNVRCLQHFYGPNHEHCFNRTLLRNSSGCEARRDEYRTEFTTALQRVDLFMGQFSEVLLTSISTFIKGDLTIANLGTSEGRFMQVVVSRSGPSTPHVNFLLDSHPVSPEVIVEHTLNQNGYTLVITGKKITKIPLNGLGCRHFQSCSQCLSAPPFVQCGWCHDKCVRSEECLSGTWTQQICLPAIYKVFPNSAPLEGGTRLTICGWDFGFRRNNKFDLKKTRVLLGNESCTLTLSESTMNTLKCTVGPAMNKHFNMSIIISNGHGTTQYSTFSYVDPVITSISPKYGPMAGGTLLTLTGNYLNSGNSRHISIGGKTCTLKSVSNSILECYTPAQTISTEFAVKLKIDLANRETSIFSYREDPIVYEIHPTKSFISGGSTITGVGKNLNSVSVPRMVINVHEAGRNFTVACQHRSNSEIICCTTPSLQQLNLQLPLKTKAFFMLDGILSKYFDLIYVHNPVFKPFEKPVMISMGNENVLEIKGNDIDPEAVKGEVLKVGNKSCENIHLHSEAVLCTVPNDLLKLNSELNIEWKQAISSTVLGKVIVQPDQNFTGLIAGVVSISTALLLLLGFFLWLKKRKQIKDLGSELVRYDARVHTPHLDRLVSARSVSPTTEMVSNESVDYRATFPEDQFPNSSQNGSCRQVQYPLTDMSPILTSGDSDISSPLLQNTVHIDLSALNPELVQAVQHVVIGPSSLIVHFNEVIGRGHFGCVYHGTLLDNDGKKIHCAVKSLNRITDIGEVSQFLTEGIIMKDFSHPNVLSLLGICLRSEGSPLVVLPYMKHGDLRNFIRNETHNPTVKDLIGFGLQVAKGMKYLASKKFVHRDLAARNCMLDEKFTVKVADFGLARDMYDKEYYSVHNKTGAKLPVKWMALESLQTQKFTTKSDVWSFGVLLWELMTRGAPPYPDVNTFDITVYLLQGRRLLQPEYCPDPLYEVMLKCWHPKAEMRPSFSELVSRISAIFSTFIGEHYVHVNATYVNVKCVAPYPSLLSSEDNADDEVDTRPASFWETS

MKN-45 = assay: Cytotoxicity against human MKN45 cells after 72 hrs by MTT assay; settings: MKN-45, 72 h
[9] = molecular target: T1, Receptor-type tyrosine-protein kinase FLT3 (Homo sapiens, UniProt P36888); assay: Inhibition of FLT3 (unknown origin) using poly (Glu, Tyr) (4:1) as substrate after 30 mins by spectrophotometric analysis
T1 sequence (P36888 whole entry): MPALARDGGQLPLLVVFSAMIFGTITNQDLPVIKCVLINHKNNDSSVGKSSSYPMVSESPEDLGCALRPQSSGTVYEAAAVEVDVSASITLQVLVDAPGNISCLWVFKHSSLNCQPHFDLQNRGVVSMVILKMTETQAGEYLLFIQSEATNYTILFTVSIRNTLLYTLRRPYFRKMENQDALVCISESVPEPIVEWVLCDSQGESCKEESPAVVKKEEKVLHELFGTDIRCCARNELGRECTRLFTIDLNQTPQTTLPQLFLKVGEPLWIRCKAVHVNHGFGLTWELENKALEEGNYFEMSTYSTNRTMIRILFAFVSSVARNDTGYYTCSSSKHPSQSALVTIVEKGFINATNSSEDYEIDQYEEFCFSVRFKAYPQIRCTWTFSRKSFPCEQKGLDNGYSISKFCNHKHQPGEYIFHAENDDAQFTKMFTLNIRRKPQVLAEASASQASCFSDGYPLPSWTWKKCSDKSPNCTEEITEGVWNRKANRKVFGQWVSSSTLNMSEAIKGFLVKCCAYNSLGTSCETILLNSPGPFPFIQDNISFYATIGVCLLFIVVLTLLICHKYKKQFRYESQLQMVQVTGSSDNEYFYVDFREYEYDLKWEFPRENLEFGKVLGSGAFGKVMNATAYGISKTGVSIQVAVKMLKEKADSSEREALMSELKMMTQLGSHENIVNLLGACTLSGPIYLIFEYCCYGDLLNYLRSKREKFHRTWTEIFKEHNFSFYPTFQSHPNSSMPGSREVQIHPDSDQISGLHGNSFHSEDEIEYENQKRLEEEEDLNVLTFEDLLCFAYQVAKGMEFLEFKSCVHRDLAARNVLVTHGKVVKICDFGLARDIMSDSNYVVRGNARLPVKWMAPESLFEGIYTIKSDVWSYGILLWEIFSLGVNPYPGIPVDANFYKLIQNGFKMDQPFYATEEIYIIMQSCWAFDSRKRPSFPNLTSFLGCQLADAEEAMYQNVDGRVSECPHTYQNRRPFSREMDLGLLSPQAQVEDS

[10] = Cytotoxicity against human H460 cells after 72 hrs by MTT assay; settings: NCI-H460, 72 h
[11] = Cytotoxicity against human U87MG cells after 72 hrs by MTT assay; type: functional, cell-based, U-87MG ATCC; settings: U-87 MG; how it was run: as §1

IC50 [2]: 1.42 nM | IC50 [4]: 532 nM | IC50 [5]: 90 nM | IC50 [7]: 450 nM | IC50 [8]: 1.39 nM | IC50 [9]: 1.08 nM
SMILES: COc1cc2c(Oc3ccc(NC(=O)c4cc(-c5ccc(C)cc5)ccn4)cc3F)ccnc2cc1OCCCN1CCN(C)CC1
Ratio IC50 (U-87 MG): 1.2 | Ratio IC50 (HT-29 [1]): 7.3 | Ratio IC50 [3]: 5.8 | IC50 (A549): 100 nM | IC50 (HT-29 [6]): 26 nM | IC50 (MKN-45): 73 nM | IC50 [10]: 37 nM | IC50 [11]: 810 nM
